This note sets out measurements from ChEMBL document CHEMBL1157514, “3-Alkenyl-2-azetidinones as fatty acid amide hydrolase inhibitors” (Bioorg Med Chem Lett, 2008).

Experiment [1] addresses T1, Monoglyceride lipase (Homo sapiens) (UniProt Q99685).
T1 sequence (whole entry): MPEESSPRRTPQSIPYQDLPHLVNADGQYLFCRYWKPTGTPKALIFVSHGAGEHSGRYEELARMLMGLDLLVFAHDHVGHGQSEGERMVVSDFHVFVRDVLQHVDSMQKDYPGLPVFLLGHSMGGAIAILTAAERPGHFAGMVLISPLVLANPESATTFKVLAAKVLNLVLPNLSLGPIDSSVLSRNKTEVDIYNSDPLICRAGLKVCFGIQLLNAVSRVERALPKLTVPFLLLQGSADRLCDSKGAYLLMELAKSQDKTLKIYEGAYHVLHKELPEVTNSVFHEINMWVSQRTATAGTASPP
Nature of the experiment: Inhibition of human MGL expressed in Escherichia coli at 1 mM. The method, boiled down: (§1)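 Human MGL expressed in E. coli was run in Tris-HCl pH 8 with [3H]-oleoylglycerol (50,000 dpm; 10 µM final) as substrate. Otherwise the radiometric hydrolysis protocol was similar: compound or DMSO, chloroform–methanol quench, scintillation counting of the aqueous phase, and subtraction of buffer-only blanks.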

The target of experiment [2] is T2, Fatty-acid amide hydrolase 1 (Homo sapiens) (UniProt O00519).
T2 sequence (whole entry): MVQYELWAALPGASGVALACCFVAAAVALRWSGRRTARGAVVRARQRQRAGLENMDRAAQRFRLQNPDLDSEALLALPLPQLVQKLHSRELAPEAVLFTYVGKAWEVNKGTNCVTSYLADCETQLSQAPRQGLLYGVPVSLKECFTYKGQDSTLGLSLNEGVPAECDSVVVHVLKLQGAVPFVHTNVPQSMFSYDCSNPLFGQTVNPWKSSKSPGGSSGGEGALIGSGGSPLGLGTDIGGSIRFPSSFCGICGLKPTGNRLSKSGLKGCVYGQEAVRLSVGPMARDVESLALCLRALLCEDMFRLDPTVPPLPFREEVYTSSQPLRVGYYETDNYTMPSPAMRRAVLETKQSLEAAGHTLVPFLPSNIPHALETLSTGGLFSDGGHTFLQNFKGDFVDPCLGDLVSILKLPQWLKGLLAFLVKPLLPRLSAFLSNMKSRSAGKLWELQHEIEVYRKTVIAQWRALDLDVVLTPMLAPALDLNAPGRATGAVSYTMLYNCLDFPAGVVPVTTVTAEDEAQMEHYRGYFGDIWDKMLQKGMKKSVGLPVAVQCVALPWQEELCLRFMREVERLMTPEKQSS
The experiment in a line: Inhibition of human FAAH expressed in Escherichia coli at 1 mM. Summed up: (§2)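 Human FAAH expressed in E. coli, in Tris-HCl pH 7.4, was added on ice to compound or DMSO. [3H]-AEA was added (50,000 dpm; 2 µM final) in Tris-HCl with 0.1% BSA, then incubated 10 min at 37 °C. The reaction was stopped on ice with cold MeOH–CHCl3 (1:1) and centrifuged. [3H]-ethanolamine in the aqueous phase was counted by liquid scintillation, with no-enzyme blanks subtracted.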

The species named for experiment [3] is Homo sapiens. Nature of the experiment: Selectivity ratio of IC50 for human FAAH over IC50 for human MGL.
Experiment [4] deals with T3, Fatty-acid amide hydrolase 1 (Homo sapiens, UniProt O00519).
T3 sequence (O00519 whole entry): T2 sequence (whole entry)
The experiment in a line: Inhibition of human FAAH expressed in Escherichia coli. Summed up: as §2

Experiment [5] has as its target T4, Monoglyceride lipase (Homo sapiens, UniProt Q99685).
T4 sequence (Q99685 whole entry): T1 sequence (whole entry)
Nature of the experiment: Inhibition of human MGL expressed in Escherichia coli. Summed up: as §1

The target of experiment [6] is T5, Pancreatic elastase (Sus scrofa) (UniProt P08419+P00772). Nature of the experiment: Inhibition of pig pancreatic elastase at 5 mM. Format: protein assay.
Experiment [7] concerns the target T5, Pancreatic elastase (Sus scrofa). The experiment in a line: Inhibition of pig pancreatic elastase at 0.1 mM. The class given is protein assay.
Experiment [8] has the same target. Nature of the experiment: Inhibition of pig pancreatic elastase at 10 mM. Format: protein assay.
Experiment [9] has the same target. Nature of the experiment: Inhibition of pig pancreatic elastase at 2.5 mM. Format: protein assay.
Experiment [10] is described as follows: Inhibition of penicillin-binding protein 2a assessed as residual activity at 100 uM after 16 hrs by SDS-PAGE. The method, boiled down:
(§3)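 Compound (100 µM) was incubated with PBP (0.8–2.5 µM) for 16 h at 30 °C in 50 mM sodium phosphate pH 7 with 5% DMF; PBP2a and PBP5 also had 0.5 M NaCl. Free PBP was then labelled with 25 µM fluorescein-ampicillin for 45 min and the reaction stopped with SDS-PAGE loading buffer. Gel fluorescence was quantified, background subtracted, and residual activity given as % of initial (triplicate).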

Experiment [11] can be described thus: Inhibition of penicillin-binding protein 5 assessed as residual activity at 100 uM after 16 hrs by SDS-PAGE. Summed up: as §3
Experiment [12] has as its target T5, Pancreatic elastase (Sus scrofa). The experiment in a line: Inhibition of pig pancreatic elastase at 100 uM. The class given is protein assay.
The nature of experiment [13]: Inhibition of penicillin-binding protein R39 assessed as residual activity. The method, boiled down:
as §3

The nature of experiment [14]: Inhibition of penicillin-binding protein 2x assessed as residual activity. Summed up:
as §3

Calls of active or inactive are those of the source. The rule behind the calls is not given here.

Turning to `C=CCCCC1(CCCC=C)CN([Si](C)(C)C(C)(C)C)C1=O`, the inhibition (in general, the change of the read-out against control, counted positive when it falls) in experiment [1] amounted to 10.3%; in [2] it was 25.2%.

For `C=CCCC1CNC1=O` (racemic), the figures for the inhibition in experiment [1] and in [2] were 8.1% and 48%, respectively.

Regarding `C=CCCCC1CN([Si](C)(C)C(C)(C)C)C1=O` (racemic), the inhibition in experiment [1] amounted to 54.9%; in experiment [2] it was 76.9%.

Take `C=CCCC1CN([Si](C)(C)C(C)(C)C)C1=O` (racemic): the values for the inhibition in experiment [1] and in experiment [2] were 69.9% and 49.5%, respectively.

For the compound `C=CCCC(=O)N1CC(CCC=C)C1=O` (racemic), the Ratio IC50 in experiment [3] came to 37. Further, the IC50 (as a rule, the concentration that inhibits the measured activity by half) in experiment [4] turned out to be 21.9 µM; in [5], 817 µM. In addition, the figures for the inhibition in experiment [1] and in experiment [2] were 58.1% and 103%, respectively. The outcome in experiment [6], in [7], in experiment [8] and in experiment [9] was inactive.

As for `C=CCC1CN([Si](C)(C)C(C)(C)C)C1=O` (racemic), the inhibition worked out at 77.5% in [1] and 43.6% in experiment [2].

On to `C=CCCCC1CN(C(=O)CCC=C)C1=O` (racemic), for which, in experiment [3], the Ratio IC50 is 146. Besides, the IC50 amounted to 4.5 µM in experiment [4] and 657 µM in experiment [5]. Further, the inhibition was found to be 62.1% in experiment [1] and 101% in experiment [2]. Besides, the outcome in experiment [6], in [7], in experiment [8] and in experiment [9] was inactive.

For `C=CCCC(=O)N1CC(CC=C)C1=O` (racemic), the Activity in experiment [10] is 87%; in [11], 104%; in experiment [13], 73%; in [14] it was 108%. In addition, the result in [12] was Active. Besides, the IC50 in experiment [4] worked out at 61.8 µM. In addition, the inhibition in [1] stood at 46.4%; in experiment [2], 96.5%.

`C=CCCCC1CNC1=O` (racemic): the values for the inhibition in experiment [1] and in experiment [2] were 54.9% and 80.9%, respectively.

Turning to `C=CCC1CNC1=O` (racemic), the inhibition worked out at 15.6% in [1] and 56.6% in experiment [2].

Take `C=CCCCC1(CCCC=C)CNC1=O`: half-maximal inhibition in [4] (IC50) was put at 259 µM. Further, the inhibition in experiment [1] worked out at 36.3%; in experiment [2] it was 80.5%.
